From ChEMBL document CHEMBL4392839, “Syntheses and bioactivities of songorine derivatives as novel G protein-coupled receptor antagonists” (Bioorg Med Chem, 2019)
Each block holds one molecule with its values, some of them ahead of it.

Experiments:
[1] = Antagonist activity at mouse GPCR by double antibody sandwich ELISA
Summary of the method: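 Double-antibody sandwich ELISA measuring mouse GPCR content, with a GPCR standard. Sample was mixed with diluted standard (37 ℃, 10 min), added to antibody-coated wells, then HRP conjugate was added (37 ℃, 30 min), followed by chromogens A and B and stop solution. OD450 was read within 5 min. Tested at 10 ng/L, 1 ng/mL, 0.1 μg/mL and 10 μg/mL, 30% DMSO in well. Percent inhibition versus no-inhibitor control (100%) from three independent experiments; IC50 from absorbance.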

[2] = species: Mus musculus; assay: Antagonist activity at mouse GPCR at 10 ng/L by double antibody sandwich ELISA relative to control

SMILES: C=C1C(=O)[C@]23C[C@H]1C(=O)C[C@H]2[C@@]12[C@@H]4[C@@H]3C[C@@H]1[C@@](C)(CC[C@@H]2O)CN4CC
IC50 [1]: 9.99 nM
inhibition [2]: 54.6%

IC50 [1]: > 10 nM
inhibition [2]: 39.3%
SMILES: C=C1[C@H]2C[C@@]3([C@@H]1S)[C@@H](CC2=S)[C@@]12[C@@H]4[C@@H]3C[C@@H]1[C@@](C)(CC[C@@H]2S)CN4CC

SMILES: C=C1[C@H]2C[C@@]3([C@@H]1O)[C@@H](C[C@@H]2O)[C@@]12[C@@H]4[C@@H]3C[C@@H]1[C@@](C)(CC[C@@H]2O)CN4CC
IC50 [1]: > 10 nM
inhibition [2]: 39.4%

SMILES: C=C1[C@H]2C[C@@]3([C@@H]1OC(=O)COCC)[C@@H](CC2=O)[C@@]12[C@@H](OC(=O)COCC)CC[C@@]4(C)CN(CC)[C@H]1[C@@H]3C[C@H]42
IC50 [1]: 5.91 nM
inhibition [2]: 55%

SMILES: C=C1[C@H]2C[C@@]3([C@@H]1OC(=O)/C=C/c1ccccc1)[C@@H](CC2=O)[C@@]12[C@@H]4[C@@H]3C[C@@H]1[C@@](C)(CC[C@@H]2O)CN4CC
IC50 [1]: 0.29 nM
inhibition [2]: 57.1%

SMILES: C=C1[C@H]2C[C@@]3([C@@H]1O)[C@@H](CC2=O)[C@@]12[C@@H]4[C@@H]3C[C@@H]1[C@@](C)(CC[C@@H]2O)CN4CC
IC50 [1]: 3.21 nM
inhibition [2]: 62.8%

SMILES: C=C1[C@H]2C[C@@]3([C@@H]1OC(=O)COC)[C@@H](CC2=O)[C@@]12[C@@H](OC(=O)COC)CC[C@@]4(C)CN(CC)[C@H]1[C@@H]3C[C@H]42
IC50 [1]: 0.08 nM
inhibition [2]: 85.3%

SMILES: C=C1[C@H]2C[C@@]3([C@@H]1OC(=O)CCC)[C@@H](CC2=O)[C@@]12[C@@H](OC(=O)CCC)CC[C@@]4(C)CN(CC)[C@H]1[C@@H]3C[C@H]42
IC50 [1]: 0.14 nM
inhibition [2]: 77.4%

SMILES: C=C1[C@H]2C[C@@]3([C@@H]1OC(=O)CCC)[C@@H](CC2=O)[C@@]12[C@@H]4[C@@H]3C[C@@H]1[C@@](C)(CC[C@@H]2O)CN4CC
IC50 [1]: 8.68 nM
inhibition [2]: 49.8%

IC50 [1]: > 10 nM
inhibition [2]: 34.6%
SMILES: C=C1C(=O)[C@]23C[C@H]1C(=O)C[C@H]2[C@@]12C(=O)CC[C@@]4(C)CN(CC)[C@H]1[C@@H]3C[C@H]42

SMILES: C=C1[C@H]2C[C@@]3([C@@H]1OC(=O)CC)[C@@H](C/C2=N/OC(=O)CC)[C@@]12[C@@H]4[C@@H]3C[C@@H]1[C@@](C)(CC[C@@H]2O)CN4CC
IC50 [1]: 3.65 nM
inhibition [2]: 50.3%

SMILES: C=C1[C@H]2C[C@@]3([C@@H]1O)[C@@H](C/C2=N/O)[C@@]12[C@@H]4[C@@H]3C[C@@H]1[C@@](C)(CC[C@@H]2O)CN4CC
IC50 [1]: 0.55 nM
inhibition [2]: 73.3%

SMILES: C=C1[C@H]2C[C@@]3([C@@H]1OC(=O)c1ccccc1)[C@@H](CC2=O)[C@@]12[C@@H]4[C@@H]3C[C@@H]1[C@@](C)(CC[C@@H]2O)CN4CC
IC50 [1]: 4.5 nM
inhibition [2]: 37.7%

SMILES: C=C1[C@H]2C[C@@]3([C@@H]1OC(C)=O)[C@@H](CC2=O)[C@@]12[C@@H]4[C@@H]3C[C@@H]1[C@@](C)(CC[C@@H]2O)CN4CC
IC50 [1]: 2.62 nM
inhibition [2]: 48.6%

SMILES: C=C1[C@H]2C[C@@]3([C@@H]1OC(=O)CC)[C@@H](CC2=O)[C@@]12[C@@H](OC(=O)CC)CC[C@@]4(C)CN(CC)[C@H]1[C@@H]3C[C@H]42
IC50 [1]: 0.59 nM
inhibition [2]: 65.9%

SMILES: CCN1C[C@]2(C)CC[C@H](O)[C@]34[C@@H]1[C@H](C[C@H]23)[C@@]12C[C@@H](C(=O)C[C@H]14)C(CO)(OC(=O)c1cccc(Cl)c1)[C@H]2O (stereo not given in full)
IC50 [1]: 0.23 nM
inhibition [2]: 68.7%

SMILES: C=C1[C@H]2C[C@@]3([C@@H]1O)[C@@H](C[C@H]2O)[C@@]12[C@@H]4[C@@H]3C[C@@H]1[C@@](C)(CC[C@@H]2O)CN4CC
IC50 [1]: > 10 nM
inhibition [2]: 46.3%

SMILES: C=C1[C@H]2C[C@@]3([C@@H]1OC(=O)CC)[C@@H](C/C2=N/OC(=O)CC)[C@@]12[C@@H](OC(=O)CC)CC[C@@]4(C)CN(CC)[C@H]1[C@@H]3C[C@H]42
IC50 [1]: > 10 nM
inhibition [2]: 36.4%

SMILES: C=C1[C@H]2C[C@@]3([C@@H]1OC(C)=O)[C@@H](CC2=O)[C@@]12[C@@H](OC(C)=O)CC[C@@]4(C)CN(CC)[C@H]1[C@@H]3C[C@H]42
IC50 [1]: 0.51 nM
inhibition [2]: 65.2%

SMILES: C=C1[C@H]2C[C@@]3([C@@H]1O)[C@@H](C/C2=N/NS(=O)(=O)c1ccc(C)cc1)[C@@]12[C@@H]4[C@@H]3C[C@@H]1[C@@](C)(CC[C@@H]2O)CN4CC
IC50 [1]: > 10 nM
inhibition [2]: 37.7%
